Here are results for 17 substances from ChEMBL document CHEMBL1140318, “Potent androgen antagonists based on carborane as a hydrophobic core structure” (J Med Chem, 2005).

In the assay the target is Androgen receptor (Homo sapiens) (UniProt P10275). As to the kind of experiment: Percent displacement of [3H]DHT binding to human androgen receptor expressed in Escherichia coli strain HB-101 at 10 uM. Summed up: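 GST-hAR ligand-binding domain expressed in E. coli HB-101 (1 mM IPTG, 27 °C, 4.5 h); crude sonicate diluted to 0.3-0.5 mg/mL protein (20 mM Tris-HCl pH 8.0, 0.3 M KCl, 1 mM EDTA). Incubated 15 h at 4 °C in dark with 4 nM [3H]DHT and 1 μM triamcinolone acetonide (final). Nonspecific binding measured with 200-fold unlabeled DHT. Dextran/γ-globulin-charcoal separation, supernatant scintillation-counted.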
UniProt P10275, sequence (P10275 whole entry, the tested form may be a part): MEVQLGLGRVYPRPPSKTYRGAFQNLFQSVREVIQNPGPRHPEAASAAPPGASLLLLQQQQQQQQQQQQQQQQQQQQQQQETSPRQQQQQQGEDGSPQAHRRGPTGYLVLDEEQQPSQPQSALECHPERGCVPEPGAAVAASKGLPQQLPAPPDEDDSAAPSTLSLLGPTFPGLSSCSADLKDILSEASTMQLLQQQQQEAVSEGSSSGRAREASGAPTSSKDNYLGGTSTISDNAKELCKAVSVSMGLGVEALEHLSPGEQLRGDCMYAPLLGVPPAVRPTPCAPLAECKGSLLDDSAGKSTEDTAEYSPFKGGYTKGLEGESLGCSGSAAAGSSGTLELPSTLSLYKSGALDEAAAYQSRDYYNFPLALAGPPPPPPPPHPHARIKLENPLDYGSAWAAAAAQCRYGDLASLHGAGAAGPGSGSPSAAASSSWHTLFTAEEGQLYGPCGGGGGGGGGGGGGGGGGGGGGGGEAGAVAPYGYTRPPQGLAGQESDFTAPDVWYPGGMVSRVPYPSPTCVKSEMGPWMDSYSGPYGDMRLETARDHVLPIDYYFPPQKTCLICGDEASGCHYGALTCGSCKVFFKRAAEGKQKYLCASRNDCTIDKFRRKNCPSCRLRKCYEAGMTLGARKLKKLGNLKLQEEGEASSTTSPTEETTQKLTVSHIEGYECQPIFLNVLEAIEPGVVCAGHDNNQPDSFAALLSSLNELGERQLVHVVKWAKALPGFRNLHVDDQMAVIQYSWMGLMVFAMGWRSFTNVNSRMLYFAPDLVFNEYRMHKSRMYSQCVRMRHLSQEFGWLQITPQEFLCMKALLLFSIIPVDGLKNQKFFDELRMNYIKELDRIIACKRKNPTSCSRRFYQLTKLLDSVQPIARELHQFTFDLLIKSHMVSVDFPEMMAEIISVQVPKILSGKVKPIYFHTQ
In general terms: In a radioligand displacement assay an active substance lowers the binding of a labelled ligand.
Regarding “1-(2-Hydroxyethyl)-12-(3-nitrophenyl)-1,12-dicarbacloso-dodecaborane”, the Binding affinity turned out to be 63%.

“1-(3-Hydroxypropyl)-12-(3-nitrophenyl)-1,12-dicarbacloso-dodecaborane”: the Binding affinity came out at 39%.

For the substance “1-(3-Nitrophenyl)-1,12-dicarba-closo-dodecaborane”, the Binding affinity came out at 36%.

Substance “1-(3-Nitrophenyl)-1,12-dicarba-closo-dodecaborane-1-carboxylic Acid” had a Binding affinity of 35%.

“1-(4-Hydroxybutyl)-12-(3-nitrophenyl)-1,12-dicarbacloso-dodecaborane” returned a Binding affinity of 20%.

Substance “1-(4-Nitrophenyl)-1,12-dicarba-closo-dodecaborane” displayed a Binding affinity of 29%.

In the case of “1-Hydroxy-12-(3-cyanophenyl)-1,12-dicarba-closo-dodecaborane”, the Binding affinity amounted to 66%.

“1-Hydroxy-12-(3-nitrophenyl)-1,12-dicarba-closo-dodecaborane” displayed a Binding affinity of 75%.

In turn, “1-Hydroxy-12-(4-cyanophenyl)-1,12-dicarba-closo-dodecaborane” had a Binding affinity of 50%.

With “1-Hydroxy-12-(4-nitrophenyl)-1,12-dicarba-closo-dodecaborane”, the Binding affinity was found to be 53%.

For “1-Hydroxymethyl-7-(3-nitrophenyl)-1,7-dicarba-closododecaborane”, the Binding affinity stood at 54%.

“1-Hydroxymethyl-7-(4-nitrophenyl)-1,7-dicarba-closododecaborane” yielded a Binding affinity of 60%.

As for “1-Hydroxymethyl-12-(3-cyanophenyl)-1,12-dicarbacloso-dodecaborane”, the Binding affinity is 95%.

With “1-Hydroxymethyl-12-(3-nitrophenyl)-1,12-dicarba-closododecaborane”, the Binding affinity is 97%.

With “1-Hydroxymethyl-12-(4-cyanophenyl)-1,12-dicarbacloso-dodecaborane”, the Binding affinity stood at 54%.

The substance “1-Hydroxymethyl-12-(4-nitrophenyl)-1,12-dicarba-closodod caborane” came in with a Binding affinity of 55%.

Turning to “1-Methoxycarbonyl-12-(3-nitrophenyl)-1,12-dicarbacloso-dodecaborane”, the Binding affinity was 18%.
